Experimental data taken from ChEMBL document CHEMBL3393048, “Discovery of potent cytotoxic ortho-aryl chalcones as new scaffold targeting tubulin and mitosis with affinity-based fluorescence” (J Med Chem, 2014).
Calls of active or inactive are those of the source. No cut-off for these calls is given here.

How the values were obtained:
A549 [1] = assay: Induction of apoptosis in human A549 cells assessed as viable cells at 0.75 uM after 48 hrs by Annexin V-FITC/propidium iodide staining-based flow cytometry (reference value: 99.37%); format: functional; conditions: A549, 48 h, read-out: Activity
A549 [2] = assay: Induction of apoptosis in human A549 cells assessed as late apoptotic cells at 1 uM after 48 hrs by Annexin V-FITC/propidium iodide staining-based flow cytometry (reference value: 0.10%); format: functional
A549 [3] = assay: Induction of apoptosis in human A549 cells assessed as necrotic cells at 1 uM after 48 hrs by Annexin V-FITC/propidium iodide staining-based flow cytometry (reference value: 0.06%); format: functional
A549 [4] = assay: Antiproliferative activity against human A549 cells after 48 hrs by SRB method; format: functional, cell-based; conditions: A549, 48 h
Procedure, shortened: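 SRB assay. Cells in DMEM high glucose with 10% FBS were seeded at 5000/well and grown 24 h; a day-0 plate was fixed at that point. Compounds were added in triplicate for 48 h. Cells were fixed with TCA at 4 °C for 1 h, stained with 0.4% SRB, and the dye was solubilized in 10 mM Tris pH 10.4. OD was read at 515 nm with day-0 OD subtracted. IC50 came from nonlinear regression of dose–response curves from at least two independent experiments.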

SW480 = assay: Antiproliferative activity against human SW480 cells after 48 hrs by SRB method; format: functional, cell-based; conditions: SW480, 48 h
Procedure, shortened: (§1)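 SRB assay. Cells in DMEM high glucose with 10% FBS were seeded at 5000/well and grown 24 h; a day-0 plate was fixed at that point. Compounds were added in triplicate for 48 h. IC50 came from nonlinear regression of dose–response curves from at least two independent experiments.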

MCF7 [5] = assay: Antiproliferative activity against human MCF7 cells after 48 hrs by SRB method; format: functional, cell-based; conditions: MCF7, 48 h; procedure, shortened: as §1
HepG2 = assay: Antiproliferative activity against human HepG2 cells after 48 hrs by SRB method; format: functional, cell-based; conditions: HepG2, 48 h; procedure, shortened: as §1
[6] = Antiproliferative activity against human HCT8 cells after 48 hrs by SRB method; format: functional, cell-based; conditions: HCT-8, 48 h; procedure, shortened: as §1
A2780 = assay: Drug resistance index, ratio of IC50 for taxol-resistant human A2780 cells to IC50 for human A2780 cells; format: functional
Procedure, shortened: (§2)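 Drug resistance index = IC50 in the resistant line / IC50 in its parental line. […] Pairs: A549/CDDP vs A549, MCF-7/DOX vs MCF-7, A2780/TAX vs A2780, HCT-8/VCT vs HCT-8.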

[7] = Drug resistance index, ratio of IC50 for vincristine-resistant human HCT8 cells to IC50 for human HCT8 cells; format: functional, HCT-8; procedure, shortened: as §2
MCF7 [8] = assay: Drug resistance index, ratio of IC50 for doxorubicin-resistant human MCF7 cells to IC50 for human MCF7 cells; format: functional; procedure, shortened: as §2
A549 [9] = assay: Cell cycle arrest in human A549 cells assessed as accumulation at G2/M phase at 7.81 to 250 nM after 24 hrs by Hoechst 33342 staining-based ArrayScanVTI analysis; format: functional
Procedure, shortened: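 A549 cells were seeded at 5000/well, cultured overnight, then treated 24 h over a 7.81–250 concentration series. Cells were fixed in prewarmed paraformaldehyde 10 min, permeabilized with Triton X-100, and nuclei stained with Hoechst 33342. Imaging was by ArrayScan VTI high-content analysis. Phase percentage = cells within a gated fluorescence intensity / total cells counted.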

A549 [10] = assay: Induction of apoptosis in human A549 cells assessed as apoptotic cells after 48 hrs by Annexin V-FITC/propidium iodide staining-based flow cytometry; format: functional, cell-based
A549 [11] = assay: Induction of apoptosis in human A549 cells assessed as total apoptotic cells at 0.25 uM after 48 hrs by Annexin V-FITC/propidium iodide staining-based flow cytometry; format: functional
A549 [12] = assay: Induction of apoptosis in human A549 cells assessed as total apoptotic cells at 0.5 uM after 48 hrs by Annexin V-FITC/propidium iodide staining-based flow cytometry; format: functional
A549 [13] = assay: Induction of apoptosis in human A549 cells assessed as total apoptotic cells at 1 uM after 48 hrs by Annexin V-FITC/propidium iodide staining-based flow cytometry; format: functional
A549 [14] = assay: Induction of apoptosis in human A549 cells assessed as late apoptotic cells at 0.25 uM after 48 hrs by Annexin V-FITC/propidium iodide staining-based flow cytometry (reference value: 0.10%); format: functional
A549 [15] = assay: Induction of apoptosis in human A549 cells assessed as early apoptotic cells at 0.25 uM after 48 hrs by Annexin V-FITC/propidium iodide staining-based flow cytometry (reference value: 0.47%); format: functional
Tubulin (Homo sapiens) [16] = biological target: T1, Tubulin (Homo sapiens) (UniProt P68371+Q9H4B7+P0DPH7+P68366+Q13509+Q71U36+P04350+Q3ZCM7+P07437+P68363+Q9BQE3+Q6PEY2+Q13885+Q9BVA1+Q9BUF5); assay: Binding affinity to tubulin (unknown origin) at 4 uM after 30 mins by fluorescence assay; format: protein-complex assay
Procedure, shortened: (§3)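 Intrinsic fluorescence on tubulin binding. Compounds were mixed with tubulin (4 μM or 8 μM) in general tubulin buffer and incubated 30 min. Readings were excitation 430/emission 510 nm or excitation 365/emission 465 nm, with kinetic reads from mixing. ΔF = stable emission minus tubulin-only fluorescence. Optimal wavelengths were set by wavelength scanning.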

Tubulin (Homo sapiens) [17] = biological target: T1, Tubulin (Homo sapiens); assay: Binding affinity to tubulin (unknown origin) after 30 mins by fluorescence assay; format: protein-complex assay; procedure, shortened: as §3
Tubulin (Homo sapiens) [18] = biological target: T1, Tubulin (Homo sapiens); assay: Binding affinity to tubulin (unknown origin) at 4 uM by fluorescence assay; format: protein-complex assay; conditions: TDE = time-dependent effect; procedure, shortened: as §3
A549 [19] = assay: Induction of apoptosis in human A549 cells assessed as necrotic cells at 0.25 uM after 48 hrs by Annexin V-FITC/propidium iodide staining-based flow cytometry (reference value: 0.06%); format: functional
A549 [20] = assay: Induction of apoptosis in human A549 cells assessed as viable cells at 0.25 uM after 48 hrs by Annexin V-FITC/propidium iodide staining-based flow cytometry (reference value: 99.37%); format: functional; conditions: A549, 48 h, read-out: Activity
A549 [21] = assay: Induction of apoptosis in human A549 cells assessed as late apoptotic cells at 0.5 uM after 48 hrs by Annexin V-FITC/propidium iodide staining-based flow cytometry (reference value: 0.10%); format: functional
A549 [22] = assay: Induction of apoptosis in human A549 cells assessed as necrotic cells at 0.5 uM after 48 hrs by Annexin V-FITC/propidium iodide staining-based flow cytometry (reference value: 0.06%); format: functional
A549 [23] = assay: Induction of apoptosis in human A549 cells assessed as viable cells at 0.5 uM after 48 hrs by Annexin V-FITC/propidium iodide staining-based flow cytometry (reference value: 99.37%); format: functional; conditions: A549, 48 h, read-out: Activity
A549 [24] = assay: Induction of apoptosis in human A549 cells assessed as early apoptotic cells at 0.75 uM after 48 hrs by Annexin V-FITC/propidium iodide staining-based flow cytometry (reference value: 0.47%); format: functional
A549 [25] = assay: Induction of apoptosis in human A549 cells assessed as late apoptotic cells at 0.75 uM after 48 hrs by Annexin V-FITC/propidium iodide staining-based flow cytometry (reference value: 0.10%); format: functional
A549 [26] = assay: Induction of apoptosis in human A549 cells assessed as necrotic cells at 0.75 uM after 48 hrs by Annexin V-FITC/propidium iodide staining-based flow cytometry (reference value: 0.06%); format: functional

CN(C)c1ccc(/C=C/C(=O)c2ccccc2-c2ccc(F)cc2)cc1
viability at 0.75 µM (A549 [1]): 8.57% | Activity (A549 [2]): 42.86% | Activity (A549 [3]): 7.91% | IC50 (A549 [4]): 73 nM | IC50 (SW480): 41 nM | IC50 (MCF7 [5]): 230 nM | IC50 (HepG2): 47 nM | IC50 [6]: 130 nM | Ratio IC50 (A2780): 0.52 | Ratio IC50 [7]: 0.72 | Ratio IC50 (MCF7 [8]): 0.68 | Activity (A549 [9]): Active | Activity (A549 [10]): Dose-dependent effect | Activity (A549 [11]): 69.1% | Activity (A549 [12]): 75.71% | Activity (A549 [13]): 83.88% | Activity (A549 [14]): 34.43% | Activity (A549 [15]): 34.67% | Activity (Tubulin (Homo sapiens) [16]): Active | Activity (Tubulin (Homo sapiens) [17]): Dose-dependent effect | Activity (Tubulin (Homo sapiens) [18]): tde | Activity (A549 [19]): 4.95% | viability at 0.25 µM (A549 [20]): 25.9% | Activity (A549 [21]): 41.85% | Activity (A549 [22]): 11.95% | viability at 0.5 µM (A549 [23]): 12.3% | Activity (A549 [24]): 36.61% | Activity (A549 [25]): 45.45% | Activity (A549 [26]): 9.38%
